This is an account of results in ChEMBL document CHEMBL4265908, “Structure-activity and structure-property relationships of novel Nrf2 activators with a 1,2,4-oxadiazole core and their therapeutic effects on acetaminophen (APAP)-induced acute liver injury” (Eur J Med Chem, 2018).

Type in all cases: cell-based
In one series the test system is HepG2. The series can be described thus: Cytotoxicity against human HepG2 cells at 80 uM after 24 hrs by MTT assay. The conditions noted are these: hepg2, 24 h. A general note: Tetrazolium dyes change colour on reduction, which living cells bring about.
For series [1], the target named is T1, Nuclear factor erythroid 2-related factor 2 (Homo sapiens) (UniProt Q16236).
T1 sequence (whole entry): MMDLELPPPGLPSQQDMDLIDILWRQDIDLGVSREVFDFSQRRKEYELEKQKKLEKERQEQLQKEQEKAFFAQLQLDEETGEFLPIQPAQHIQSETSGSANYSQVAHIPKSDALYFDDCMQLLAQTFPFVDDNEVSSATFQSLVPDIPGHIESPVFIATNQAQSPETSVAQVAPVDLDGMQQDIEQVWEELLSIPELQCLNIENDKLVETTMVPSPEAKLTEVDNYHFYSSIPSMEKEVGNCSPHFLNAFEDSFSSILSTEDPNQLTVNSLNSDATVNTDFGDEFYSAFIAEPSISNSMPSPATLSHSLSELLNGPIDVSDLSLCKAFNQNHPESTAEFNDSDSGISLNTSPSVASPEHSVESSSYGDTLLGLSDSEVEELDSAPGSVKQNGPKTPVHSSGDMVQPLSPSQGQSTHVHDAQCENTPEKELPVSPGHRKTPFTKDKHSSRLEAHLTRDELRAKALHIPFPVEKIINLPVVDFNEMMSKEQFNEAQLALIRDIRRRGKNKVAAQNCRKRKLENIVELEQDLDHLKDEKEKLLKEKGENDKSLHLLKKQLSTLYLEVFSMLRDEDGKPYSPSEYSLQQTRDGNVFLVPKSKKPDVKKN
As to the kind of experiment: Activation of Nrf2 in human HepG2-ARE-C8 cells assessed as induction of ARE-mediated luciferase activity at 20 uM after 24 hrs by luciferase reporter gene assay relative to control. The gist of the method: (§1)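 HepG2-ARE-C8 cells stably carrying ARE-luciferase, grown in DMEM with 10% FBS at 37 °C and 5% CO2. Seeded at 5 × 10^4 cells/well, left overnight, then given compound diluted from a 10 mM DMSO stock for 24 h. Cells lysed and luciferase read as RLU. Inductivity = (RLUtest − RLUblank)/(RLUcontrol − RLUblank), with DMSO as control. Mean ± SEM of three experiments.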
(In general: In a reporter assay the amount or activity of a reporter protein is the signal.)

In series [2] the target is T1, Nuclear factor erythroid 2-related factor 2 (Homo sapiens). The series can be described thus: Activation of Nrf2 in human HepG2-ARE-C8 cells assessed as induction of ARE-mediated luciferase activity at 0.1 uM after 24 hrs by luciferase reporter gene assay relative to control. The gist of the method: as §1
For series [3] the target is unchanged. The series can be described thus: Activation of Nrf2 in human HepG2-ARE-C8 cells assessed as induction of ARE-mediated luciferase activity at 1 uM after 24 hrs by luciferase reporter gene assay relative to control. The gist of the method: as §1
For series [4] the target is unchanged. The series can be described thus: Activation of Nrf2 in human HepG2-ARE-C8 cells assessed as induction of ARE-mediated luciferase activity at 40 uM after 24 hrs by luciferase reporter gene assay relative to control. The gist of the method:
as §1

Series [5] shares this target. As to the kind of experiment: Activation of Nrf2 in human HepG2-ARE-C8 cells assessed as induction of ARE-mediated luciferase activity at 80 uM after 24 hrs by luciferase reporter gene assay relative to control. The gist of the method:
as §1

The target is the same in series [6]. The series can be described thus: Activation of Nrf2 in human HepG2-ARE-C8 cells assessed as induction of ARE-mediated luciferase activity at 0.01 uM after 24 hrs by luciferase reporter gene assay relative to control. The gist of the method:
as §1

Take `Fc1ccc(-c2nc(-c3ccc(Cl)cc3)no2)cc1F`: the Activity entry is “Non-Toxic” in the series with HepG2; 7.65 in series [1]; 3.06 in series [2]; 3.85 in series [3]; 8.29 in series [4]; 9.95 in series [5]. Also, the Activity in series [6] amounted to 2.85.

For the compound `Fc1ccc(-c2noc(-c3ccc(F)c(F)c3)n2)nc1`, the Activity result with HepG2 was “Non-Toxic”; in series [1], 2.95; in series [2], 1.97; in series [3], 2.17; in series [4] it was 5.79; in series [5] it was 6.35. The Activity in series [6] is 0.96.

For the compound `Clc1ccc(-c2nc(-c3ccc4nc[nH]c4c3)no2)cc1`, the Activity result was “Non-Toxic” in the series with HepG2; 15.5 in series [1]; 0.72 in series [2]; 1.64 in series [3]; 18.5 in series [4]; 14.1 in series [5]. Also, in series [6], the Activity is 0.33.

As to `Clc1cccc(-c2nc(-c3ccc4nc[nH]c4c3)no2)c1`, the Activity result in the series on HepG2 is “Non-Toxic”; in series [1], 12.8; in series [2], 3.23; in series [3], 4.78; in series [4], 13.2; in series [5], 19.1. In addition, the Activity in series [6] came to 1.74.

Consider `Fc1cccc(-c2noc(-c3ccc(F)c(F)c3)n2)c1`, for which the Activity entry in the series on HepG2 is “Non-Toxic”; in series [1], 2.76; in series [2] it was 1.81; in series [3], 2.05; in series [4], 3.45; in series [5], 5.46. In series [6], the Activity stood at 0.92.

Take `Fc1cccc(-c2nc(-c3ccc4nc[nH]c4c3)no2)c1F`: the Activity result is “Non-Toxic” with HepG2; 4.55 in series [1]; 2.22 in series [2]; 3.7 in series [3]; 10.7 in series [4]; 16.5 in series [5]. Further, the Activity in series [6] was determined as 1.77.

`Fc1cc(F)c(-c2nc(-c3ccc4nc[nH]c4c3)no2)cc1F`: the Activity entry in the series on HepG2 is “Non-Toxic”; in series [1], 3.95; in series [2], 1.86; in series [3], 2.15; in series [4], 4.36; in series [5], 7.92. Moreover, the Activity in series [6] came to 1.55.

In the case of `Fc1ccc(-c2nc(-c3ccc4nc[nH]c4c3)no2)c(F)c1`, the Activity entry in the series with HepG2 is “Non-Toxic”; in series [1] it was 4.58; in series [2], 2.17; in series [3], 2.48; in series [4], 7.34; in series [5] it was 8.36. Besides, the Activity in series [6] is 1.62.

As to `Fc1ccc(-c2nc(-c3ccncc3)no2)cc1F`, the Activity result was “Non-Toxic” with HepG2; 1.29 in series [1]; 1.62 in series [2]; 1.07 in series [3]; 1.72 in series [4]; 2.88 in series [5]. Moreover, in series [6], the Activity was found to be 1.08.

For the compound `Fc1ccccc1-c1nc(-c2ccc3nc[nH]c3c2)no1`, the Activity result in the series on HepG2 was “Non-Toxic”; in series [1] it was 12.7; in series [2] it was 4.51; in series [3], 12; in series [4], 15; in series [5], 19.1. Further, the Activity in series [6] turned out to be 2.01.

With `Fc1ccc(-c2nc(-c3ccccn3)no2)cc1F`, the Activity entry is “Non-Toxic” in the series with HepG2; 1.31 in series [1]; 0.83 in series [2]; 1.05 in series [3]; 1.32 in series [4]; 2.55 in series [5]. Moreover, the Activity in series [6] came out at 0.65.

In the case of `Fc1ccc(-c2nc(-c3ccc4nc[nH]c4c3)no2)cc1Br`, the Activity result with HepG2 was “Non-Toxic”; in series [1], 3.46; in series [2], 1.36; in series [3] it was 1.89; in series [4], 3.92; in series [5], 4.84. In addition, the Activity in series [6] is 1.68.
